Laboratory results as given in ChEMBL document CHEMBL2176919, “Design, synthesis, and biological evaluation of 17-cyclopropylmethyl-3,14β-dihydroxy-4,5α-epoxy-6β-[(4'-pyridyl)carboxamido]morphinan derivatives as peripheral selective μ opioid receptor Agents” (J Med Chem, 2012).
Calls of active or inactive are those of the source.

Key:
[1] = biological target: T1, Kappa-type opioid receptor (Homo sapiens, UniProt P41145); assay: Displacement of [3H]DPN from kappa opioid receptor expressed in CHO cells after 1 hr; type: cell-based
T1 sequence (P41145 whole entry): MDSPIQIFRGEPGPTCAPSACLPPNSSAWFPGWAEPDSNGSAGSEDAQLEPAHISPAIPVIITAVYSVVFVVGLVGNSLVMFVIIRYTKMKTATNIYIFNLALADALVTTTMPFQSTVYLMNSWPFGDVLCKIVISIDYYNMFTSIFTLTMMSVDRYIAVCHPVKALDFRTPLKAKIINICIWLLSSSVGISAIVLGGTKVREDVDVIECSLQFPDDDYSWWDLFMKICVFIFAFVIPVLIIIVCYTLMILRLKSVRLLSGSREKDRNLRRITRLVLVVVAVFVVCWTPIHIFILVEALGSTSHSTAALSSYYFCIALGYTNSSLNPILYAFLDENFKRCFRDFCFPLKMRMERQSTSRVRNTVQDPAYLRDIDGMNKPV

[2] = Selectivity ratio of Ki for kappa opioid receptor to Ki for mu opioid receptor
[3] = Selectivity ratio of Ki for delta opioid receptor to Ki for mu opioid receptor
[4] = biological target: T2, Delta-type opioid receptor (Homo sapiens, UniProt P41143); assay: Displacement of [3H]NTI from delta opioid receptor expressed in CHO cells after 1 hr; type: cell-based
T2 sequence (P41143 whole entry): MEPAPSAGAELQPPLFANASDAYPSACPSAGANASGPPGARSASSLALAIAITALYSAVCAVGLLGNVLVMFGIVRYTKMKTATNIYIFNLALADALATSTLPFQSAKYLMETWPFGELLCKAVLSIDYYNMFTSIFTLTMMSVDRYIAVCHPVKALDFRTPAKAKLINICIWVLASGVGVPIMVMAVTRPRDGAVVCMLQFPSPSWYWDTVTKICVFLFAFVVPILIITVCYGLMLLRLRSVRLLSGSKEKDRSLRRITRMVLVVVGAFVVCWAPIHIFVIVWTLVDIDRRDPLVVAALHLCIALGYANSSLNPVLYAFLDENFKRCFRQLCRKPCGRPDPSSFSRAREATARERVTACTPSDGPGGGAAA

Mu-type opioid receptor [5] = biological target: T3, Mu-type opioid receptor (Homo sapiens, UniProt P35372); assay: Displacement of [3H]Naloxone from mu opioid receptor expressed in CHO cells after 1 hr; type: cell-based
T3 sequence (P35372 whole entry): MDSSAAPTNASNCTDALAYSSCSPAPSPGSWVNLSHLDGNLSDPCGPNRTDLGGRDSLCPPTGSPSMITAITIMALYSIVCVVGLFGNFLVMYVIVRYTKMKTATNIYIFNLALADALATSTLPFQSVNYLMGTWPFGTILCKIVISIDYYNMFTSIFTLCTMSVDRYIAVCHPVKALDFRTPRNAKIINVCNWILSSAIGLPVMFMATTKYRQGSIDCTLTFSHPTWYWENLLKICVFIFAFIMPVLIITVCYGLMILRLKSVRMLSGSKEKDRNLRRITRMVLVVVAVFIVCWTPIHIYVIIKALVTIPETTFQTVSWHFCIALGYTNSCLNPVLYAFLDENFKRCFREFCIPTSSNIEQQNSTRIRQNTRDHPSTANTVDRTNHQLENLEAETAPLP

Mu-type opioid receptor [6] = biological target: T3, Mu-type opioid receptor; assay: Agonist activity at mu opioid receptor expressed in CHO cells assessed as stimulation of [35S]-GTP-gammaS binding relative to DAMGO; type: cell-based
Mu-type opioid receptor [7] = biological target: T3, Mu-type opioid receptor; assay: Agonist activity at mu opioid receptor expressed in CHO cells assessed as stimulation of [35S]-GTP-gammaS binding; type: cell-based
How it was run: (§1)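 GTP[γS] functional assay in membranes of CHO cells expressing the cloned opioid receptor. Membrane protein 10 μg incubated at 30 °C with varying drug concentrations and 0.1 nM 35S-GTP[γS]: μ with 10 μM GDP for 2 h; κ and δ with 20 μM GDP for 1.5 h. Nonspecific binding defined with 10 μM unlabeled GTP[γS].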

Caco-2 = assay: Apparent permeability of the compound across human Caco2 cells; type: ADME, cell-based
How it was run: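 Caco-2 cells (passages 45–47) grown 22 days on 0.4 μm Transwell filters seeded at 80 000 cells/cm2, in DMEM with 10% FBS, antibiotics and nonessential amino acids. Drug in HEPES-buffered (10 mM) HBSS was added apically or basolaterally, and the receiver side was sampled up to 2 h. Samples were quantified by HPLC-UV. Papp = J/(A·Ci).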

Mus musculus [8] = assay: Effect on gastrointestinal motility in Swiss-Webster mouse at 10 mg/kg, sc; type: functional, organism-based; design: dose 10 mg/kg
Mus musculus [9] = assay: Inhibition of morphine-induced decrease in gastrointestinal motility in Swiss-Webster mouse at 10 mg/kg, sc; type: functional, organism-based; design: dose 10 mg/kg
How it was run: (§2)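 GI transit assay in male Swiss-Webster mice, groups of four or six. Compound or saline was given sc at time zero, then morphine (2 or 10 mg/kg) sc 5 min later. A charcoal meal was gavaged 20 min after morphine. Mice were killed 30 min after the meal, and charcoal distance was expressed as a percentage of small-intestine length from pylorus to cecum. Significance was tested by one-way ANOVA with Dunnett's test.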

Mus musculus [10] = assay: Toxicity in morphine-pelleted Swiss-Webster mouse assessed as diarrhea up to 10 mg/kg, sc; type: organism-based; design: dose 10 mg/kg, route subcutaneous; details: in vivo
Mus musculus [11] = assay: Inhibition of morphine-induced decrease in gastrointestinal motility in morphine-pelleted Swiss-Webster mouse at 0.3 to 10 mg/kg, sc; type: functional, organism-based
Mus musculus [12] = assay: Inhibition of morphine-induced decrease in gastrointestinal motility in sc dosed morphine-pelleted Swiss-Webster mouse; type: functional
Mus musculus [13] = assay: Inhibition of morphine-induced antinociceptive activity in Swiss-Webster mouse assessed as thermal-stimulus induced tail flick latency up to 30 mg/kg; type: functional, organism-based; design: dose 30 mg/kg
Mus musculus [14] = assay: Antinociceptive activity in Swiss-Webster mouse assessed as thermal-stimulus induced tail flick latency at 3 mg/kg relative to morphine; type: functional
How it was run: (§3)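 Warm-water tail flick test in male Swiss-Webster mice (25–30 g) with a 56 ± 0.1 °C bath. Only mice with a 2–4 s baseline latency were used, and a 10 s cutoff was applied. Latency was read after drug treatment. %MPE = [(test − control latency)/(10 − control latency)] × 100, computed per mouse with at least six mice per drug.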

[15] = biological target: T2, Delta-type opioid receptor; assay: Agonist activity at delta opioid receptor expressed in CHO cells assessed as stimulation of [35S]-GTP-gammaS binding relative to SNC80; type: functional, cell-based
[16] = biological target: T2, Delta-type opioid receptor; assay: Agonist activity at delta opioid receptor expressed in CHO cells assessed as stimulation of [35S]-GTP-gammaS binding; type: functional, cell-based; how it was run: as §1
[17] = biological target: T1, Kappa-type opioid receptor; assay: Agonist activity at kappa opioid receptor expressed in CHO cells assessed as stimulation of [35S]-GTP-gammaS binding relative to U50,488H; type: functional, cell-based
[18] = biological target: T1, Kappa-type opioid receptor; assay: Agonist activity at kappa opioid receptor expressed in CHO cells assessed as stimulation of [35S]-GTP-gammaS binding; type: functional, cell-based; how it was run: as §1
Mus musculus [19] = assay: Antinociceptive activity in Swiss-Webster mouse assessed as thermal-stimulus induced tail flick latency at 10 mg/kg; type: functional
How it was run: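 Male Swiss-Webster mice, 25–30 g, allowed 18 h to recover from transport. Warm-water tail flick, bath at 56 ± 0.1 °C; only mice with 2–4 s baseline latency used. Latency retested after drug at the appropriate time, 10 s cutoff. Expressed as %MPE = [(test − control latency)/(10 − control latency)] × 100, calculated per mouse, at least six mice per drug.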

Mus musculus [20] = assay: Inhibition of morphine-induced decrease in gastrointestinal motility in sc dosed Swiss-Webster mouse; type: functional; how it was run: as §2
Mus musculus [21] = assay: Inhibition of morphine-induced antinociceptive activity in Swiss-Webster mouse assessed as thermal-stimulus induced tail flick latency at 10 mg/kg; type: functional, organism-based; design: dose 10 mg/kg
Mus musculus [22] = assay: Antinociceptive activity in Swiss-Webster mouse assessed as thermal-stimulus induced tail flick latency at 10 mg/kg relative to morphine; type: functional; how it was run: as §3
Mu-type opioid receptor [23] = biological target: T3, Mu-type opioid receptor; details: CHO; 100 nM

COc1cnccc1C(=O)N[C@@H]1CC[C@@]2(O)[C@H]3Cc4ccc(O)c5c4[C@@]2(CCN3CC2CC2)[C@H]1O5
Ki [1]: 4.28 nM
Ratio Ki [2]: 10
Ratio Ki [3]: 242
Ki [4]: 104 nM
Ki (Mu-type opioid receptor [5]): 0.43 nM

O=C(Cc1ccncc1)N[C@@H]1CC[C@@]2(O)[C@H]3Cc4ccc(O)c5c4[C@@]2(CCN3CC2CC2)[C@H]1O5
Emax (Mu-type opioid receptor [6]): 32.8%
Ratio Ki [2]: 10.6
Ratio Ki [3]: 1020

O=C(N[C@@H]1CC[C@@]2(O)[C@H]3Cc4ccc(O)c5c4[C@@]2(CCN3CC2CC2)[C@H]1O5)c1ccnc(Br)c1
Emax (Mu-type opioid receptor [6]): 50.8%
Ratio Ki [2]: 0.3
Ratio Ki [3]: 276

O=C(N[C@@H]1CC[C@@]2(O)[C@H]3Cc4ccc(O)c5c4[C@@]2(CCN3CC2CC2)[C@H]1O5)c1ccncc1Br
Emax (Mu-type opioid receptor [6]): 23.2%
Ratio Ki [2]: 6
Ratio Ki [3]: 285

C[N@+]1(CC2CC2)CC[C@]23c4c5ccc(O)c4O[C@H]2C(=O)CC[C@@]3(O)[C@H]1C5
Ratio Ki [2]: 10
Ratio Ki [3]: 24

N#Cc1cc(C(=O)N[C@@H]2CC[C@@]3(O)[C@H]4Cc5ccc(O)c6c5[C@@]3(CCN4CC3CC3)[C@H]2O6)ccn1
Ki [1]: 0.13 nM
Emax (Mu-type opioid receptor [6]): 43.1%
EC50 (Mu-type opioid receptor [7]): 10 nM
Ratio Ki [2]: 0.1
Ratio Ki [3]: 60
Ki [4]: 75.3 nM
Ki (Mu-type opioid receptor [5]): 1.25 nM

O=C(N[C@@H]1CC[C@@]2(O)[C@H]3Cc4ccc(O)c5c4[C@@]2(CCN3CC2CC2)[C@H]1O5)c1ccnnc1
Ki [1]: 1.57 nM
Emax (Mu-type opioid receptor [6]): 27.6%
EC50 (Mu-type opioid receptor [7]): 28.3 nM
Ratio Ki [2]: 0.7
Ratio Ki [3]: 203
Ki [4]: 420 nM
Ki (Mu-type opioid receptor [5]): 2.07 nM

O=C(CNC(=O)c1ccncc1)N[C@@H]1CC[C@@]2(O)[C@H]3Cc4ccc(O)c5c4[C@@]2(CCN3CC2CC2)[C@H]1O5
Papp (Caco-2): permeable
Activity (Mus musculus [8]): Active
inhibition (Mus musculus [9]): inactive
Activity (Mus musculus [10]): Non-toxic
inhibition (Mus musculus [11]): Active
ED50 (Mus musculus [12]): 0.08 mg/kg
inhibition (Mus musculus [13]): inactive
MPE (Mus musculus [14]): 11.2%
Emax [15]: 84.3%
EC50 [16]: 19 nM
Emax [17]: 23.5%
EC50 [18]: 25 nM
Emax (Mu-type opioid receptor [6]): 22.6%

COc1cc(C(=O)N[C@@H]2CC[C@@]3(O)[C@H]4Cc5ccc(O)c6c5[C@@]3(CCN4CC3CC3)[C@H]2O6)ccn1
Ki [1]: 0.46 nM
Emax (Mu-type opioid receptor [6]): 25.3%
EC50 (Mu-type opioid receptor [7]): 7.89 nM
Ratio Ki [2]: 0.8
Ratio Ki [3]: 267
Ki [4]: 160 nM
Ki (Mu-type opioid receptor [5]): 0.6 nM

O=C(N[C@@H]1CC[C@@]2(O)[C@H]3Cc4ccc(O)c5c4[C@@]2(CCN3CC2CC2)[C@H]1O5)c1ccncc1Cl
Emax (Mu-type opioid receptor [6]): 24.9%
Ratio Ki [2]: 30
Ratio Ki [3]: 746

CN1CCC(C(=O)N[C@@H]2CC[C@@]3(O)[C@H]4Cc5ccc(O)c6c5[C@@]3(CCN4CC3CC3)[C@H]2O6)CC1
Emax (Mu-type opioid receptor [6]): 37.2%
Ratio Ki [2]: 7.5
Ratio Ki [3]: 2970

CN1CC[C@]23c4c5ccc(O)c4O[C@H]2[C@@H](O)C=C[C@H]3[C@H]1C5 [MORPHINE]
MPE (Mus musculus [19]): 100%

O=C(CCc1ccncc1)N[C@@H]1CC[C@@]2(O)[C@H]3Cc4ccc(O)c5c4[C@@]2(CCN3CC2CC2)[C@H]1O5
Emax (Mu-type opioid receptor [6]): 22.6%
Ratio Ki [2]: 2.9
Ratio Ki [3]: 516

Cc1cc(C(=O)N[C@@H]2CC[C@@]3(O)[C@H]4Cc5ccc(O)c6c5[C@@]3(CCN4CC3CC3)[C@H]2O6)ccn1
Emax (Mu-type opioid receptor [6]): 43.3%
Ratio Ki [2]: 1.5
Ratio Ki [3]: 232

Cc1cnccc1C(=O)N[C@@H]1CC[C@@]2(O)[C@H]3Cc4ccc(O)c5c4[C@@]2(CCN3CC2CC2)[C@H]1O5
Papp (Caco-2): permeable
ED50 (Mus musculus [20]): 7.85 mg/kg
Activity (Mus musculus [8]): Active
inhibition (Mus musculus [9]): Active
Activity (Mus musculus [10]): Non-toxic
ED50 (Mus musculus [12]): 0.03 mg/kg
inhibition (Mus musculus [12]): Dose-dependent effect
inhibition (Mus musculus [21]): inactive
MPE (Mus musculus [22]): 4.4%
Emax [15]: 90.2%
EC50 [16]: 38.6 nM
Emax [17]: 31.4%
EC50 [18]: 26.4 nM
Emax (Mu-type opioid receptor [6]): 30.6%
Ratio Ki [2]: 166
Ratio Ki [3]: 470

O=C(N[C@@H]1CC[C@@]2(O)[C@H]3Cc4ccc(O)c5c4[C@@]2(CCN3CC2CC2)[C@H]1O5)c1ccncc1
Emax [17]: 45.5%
EC50 [18]: 28.8 nM

C[C@@H](O)[C@H](NC(=O)[C@H]1NC(=O)[C@H]([C@@H](C)O)NC(=O)[C@H](CCCNC(=N)N)NC(=O)[C@@H](Cc2c[nH]c3ccccc23)NC(=O)[C@H](Cc2ccc(O)cc2)NC(=O)[C@@H](NC(=O)[C@H](N)Cc2ccccc2)CSSC1(C)C)C(N)=O
Emax (Mu-type opioid receptor [23]): 1.99%

O=C(N[C@@H]1CC[C@@]2(O)[C@H]3Cc4ccc(O)c5c4[C@@]2(CCN3CC2CC2)[C@H]1O5)c1ccnc(Cl)c1
Emax (Mu-type opioid receptor [6]): 58.2%
Ratio Ki [2]: 1.5
Ratio Ki [3]: 6110
